Assay results from ChEMBL document CHEMBL1765010, “Reversible competitive α-ketoheterocycle inhibitors of fatty acid amide hydrolase containing additional conformational constraints in the acyl side chain: orally active, long-acting analgesics” (J Med Chem, 2011).
Active and inactive are the calls of the source.

How the values were obtained:
[1] = Half life in rat liver microsomes; type: ADME, Microsome
Mus musculus [2] = assay: Inhibition of FAAH in C57Bl/6J mouse liver assessed as increase of 2-arachidonoylglycerol level at 30 mg/kg, ip after 1 hr relative to control; type: functional; settings: route intraperitoneal
Mus musculus [3] = assay: Inhibition of FAAH in C57Bl/6J mouse liver assessed as increase of anandamide level at 30 mg/kg, ip after 1 hr relative to control; type: functional; settings: route intraperitoneal
Mus musculus [4] = assay: Inhibition of FAAH in C57Bl/6J mouse brain assessed as increase of N-palmitoyl ethanolamine level at 30 mg/kg, ip after 1 hr relative to control; type: functional; settings: route intraperitoneal
In short: (§1)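 Male C57Bl/6J mice (<6 months, 20–28 g) dosed i.p. at 30 mg/kg in 18:1:1 saline:ethanol:emulphor emulsion; brains taken 1 h later. One mouse in the initial screen, 3 per group in the follow-up. Brain homogenized in CHCl3:MeOH:Tris pH 8.0 with deuterated lipid standards; organic extract quantified by reverse-phase C18 LC-ESI-MS/MS against vehicle controls.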

Mus musculus [5] = assay: Inhibition of FAAH in C57Bl/6J mouse liver assessed as increase of N-palmitoyl ethanolamine level at 30 mg/kg, ip after 1 hr relative to control; type: functional; settings: route intraperitoneal
Mus musculus [6] = assay: Inhibition of FAAH in C57Bl/6J mouse brain assessed as increase of anandamide level at 30 mg/kg, ip after 1 hr relative to control; type: functional; settings: route intraperitoneal; in short: as §1
Mus musculus [7] = assay: Inhibition of FAAH in C57Bl/6J mouse brain assessed as increase of anandamide level at 50 mg/kg, po after 1 hr relative to control; type: functional
In short: (§2)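 Male C57Bl/6J mice (<6 months, 20–28 g) given compound orally as a PEG300 solution at 10, 25 or 50 mg/kg, with 3 mice per group in the 50 mg/kg p.o. comparison; brains collected 1 h post-dose. Lipids extracted in CHCl3:MeOH:Tris pH 8.0 with deuterated internal standards, then measured by C18 LC-ESI-MS/MS relative to vehicle-treated mice.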

Mus musculus [8] = assay: Inhibition of FAAH in C57Bl/6J mouse brain assessed as increase of arachidonic acid level at 30 mg/kg, ip after 1 hr relative to control; type: functional; settings: route intraperitoneal; in short: as §1
Mus musculus [9] = assay: Inhibition of FAAH in C57Bl/6J mouse brain assessed as increase of N-palmitoyl ethanolamine level at 50 mg/kg, po after 1 hr relative to control; type: functional; in short: as §2
Mus musculus [10] = assay: Inhibition of FAAH in C57Bl/6J mouse brain assessed as increase of 2-arachidonoylglycerol level at 50 mg/kg, po after 1 hr relative to control; type: functional; in short: as §2
[11] = molecular target: T1, Fatty-acid amide hydrolase 1 (Homo sapiens) (UniProt O00519); assay: Reversible inhibition of full-length human FAAH expressed in COS-7 cells by Lineweaver-Burk analysis; type: cell-based
T1 sequence (whole entry): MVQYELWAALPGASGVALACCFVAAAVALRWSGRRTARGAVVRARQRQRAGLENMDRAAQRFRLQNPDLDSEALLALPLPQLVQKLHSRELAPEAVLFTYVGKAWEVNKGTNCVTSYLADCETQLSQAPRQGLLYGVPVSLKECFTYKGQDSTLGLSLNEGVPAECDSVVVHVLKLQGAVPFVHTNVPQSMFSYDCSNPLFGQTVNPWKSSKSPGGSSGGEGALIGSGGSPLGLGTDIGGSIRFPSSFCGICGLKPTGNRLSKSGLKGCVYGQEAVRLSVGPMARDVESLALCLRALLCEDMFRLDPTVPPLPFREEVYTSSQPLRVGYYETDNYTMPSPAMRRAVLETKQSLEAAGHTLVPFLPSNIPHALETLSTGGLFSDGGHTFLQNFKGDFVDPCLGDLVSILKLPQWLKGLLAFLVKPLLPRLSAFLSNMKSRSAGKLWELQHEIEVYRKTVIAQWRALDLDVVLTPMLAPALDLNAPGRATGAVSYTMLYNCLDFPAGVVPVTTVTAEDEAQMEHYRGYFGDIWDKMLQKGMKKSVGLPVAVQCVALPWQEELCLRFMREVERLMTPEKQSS
In short: (§3)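 Solubilized membrane lysate of COS-7 cells transiently transfected with full-length human FAAH cDNA. Aliquots quenched in 0.1 N HCl at three times; oleamide/oleic acid extracted into EtOAc and separated by TLC. Initial rates (≤10–20% conversion) analysed by Lineweaver–Burk plot.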

[12] = molecular target: T2, Fatty-acid amide hydrolase 1 (Rattus norvegicus, UniProt P97612); assay: Inhibition of rat recombinant FAAH expressed in Escherichia coli assessed as [14C]-labeled oleamide to oleic acid conversion
T2 sequence (P97612 whole entry): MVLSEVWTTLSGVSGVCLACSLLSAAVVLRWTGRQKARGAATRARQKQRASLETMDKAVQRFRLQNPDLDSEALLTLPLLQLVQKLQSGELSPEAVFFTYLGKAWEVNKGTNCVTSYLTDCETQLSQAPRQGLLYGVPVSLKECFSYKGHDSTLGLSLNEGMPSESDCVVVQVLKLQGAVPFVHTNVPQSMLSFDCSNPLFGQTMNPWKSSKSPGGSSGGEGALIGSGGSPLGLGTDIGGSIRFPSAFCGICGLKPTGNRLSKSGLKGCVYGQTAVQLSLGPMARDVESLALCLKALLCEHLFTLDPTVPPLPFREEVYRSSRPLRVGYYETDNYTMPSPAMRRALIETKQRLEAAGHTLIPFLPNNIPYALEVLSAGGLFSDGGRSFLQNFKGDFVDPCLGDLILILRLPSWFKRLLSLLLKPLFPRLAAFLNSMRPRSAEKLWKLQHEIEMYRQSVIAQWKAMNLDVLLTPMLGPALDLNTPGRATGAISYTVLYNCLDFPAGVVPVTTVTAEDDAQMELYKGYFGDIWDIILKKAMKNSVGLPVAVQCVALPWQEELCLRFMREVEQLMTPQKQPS

[13] = molecular target: T1, Fatty-acid amide hydrolase 1 (Homo sapiens); assay: Competitive inhibition of full-length human FAAH expressed in COS-7 cells by Lineweaver-Burk analysis; type: cell-based; in short: as §3
Mus musculus [14] = assay: Antinociceptive activity in CD1 mouse assessed as thermal-stimulus induced tail flick latency at 1.8 to 5.6 mg/kg, iv after 30 to 60 mins; type: functional, organism-based
In short: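 Tail flick at 52 °C in mice, dosed i.v. Baseline responders within 5 s were kept and retested at several times after dosing. Cut-off 10 s, scored 100%. % antinociception = 100 × (test latency − control latency)/(10 − control latency).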

Mus musculus [15] = assay: Inhibition of FAAH in C57Bl/6J mouse brain assessed as increase of 2-arachidonoylglycerol level at 30 mg/kg, ip after 1 hr relative to control; type: functional; settings: route intraperitoneal; in short: as §1
[16] = Half life in human liver microsomes; type: ADME, Microsome

SMILES | half-life [1] | fold change (FC) (Mus musculus [2]) | fold change (FC) (Mus musculus [3]) | fold change (FC) (Mus musculus [4]) | fold change (FC) (Mus musculus [5]) | fold change (FC) (Mus musculus [6]) | fold change (FC) (Mus musculus [7]) | fold change (FC) (Mus musculus [8]) | fold change (FC) (Mus musculus [9]) | fold change (FC) (Mus musculus [10]) | inhibition [11] | Ki [12] | inhibition [13] | Activity (Mus musculus [14]) | fold change (FC) (Mus musculus [15]) | half-life [16]
O=C(CCCCCCc1ccccc1)c1ncc(-c2ccccn2)o1 | 2 min | 0.9 | 7 | 4.6 | 1.6 | 3.3 | 11 | – | – | – | – | – | – | – | – | –
O=C(O)c1cccc(-c2cnc(C(=O)[C@H]3CCc4cc(Oc5ccccc5)ccc4C3)o2)n1 | – | 1.1 | 5 | 2 | 2.1 | 1.5 | 3.5 | 0.7 | 3.7 | 1.4 | Active | 25 nM | Active | Active | 1 | –
O=C(c1ncc(-c2ccccn2)o1)C1CCc2cc(OCc3ccccc3)ccc2C1 (configuration not stated) | – | – | – | – | – | – | – | – | – | – | – | – | – | – | – | 12 min
